Experimental data from ChEMBL document CHEMBL1129282, “High-affinity partial agonist imidazo[1,5-a]quinoxaline amides, carbamates, and ureas at the gamma-aminobutyric acid A/benzodiazepine receptor complex” (J Med Chem, 1996).

Columns and labels:
Rattus norvegicus [1] = test: Antagonistic activity against metrazole-induced clonic convulsions in rat after ip injection; format: functional
[2] = biological target: GABA-A receptor; anion channel (Rattus norvegicus) (UniProt O09028+P15431+P18506+P18508+P19969+P20236+P23574+P23576+P28471+P28473+P30191+P62813+P63079+P63138+Q91ZM7+Q9ES14); settings: Brain, Brain membranes
[3] = biological target: GABA-A receptor; anion channel; test: Inhibition of [3H]flunitrazepam binding to GABA-A receptor of rat cortical membranes; format: cell membranes, Membrane
Rattus norvegicus [4] = species on record: Rattus norvegicus; test: In vitro [36Cl]-uptake in rat cerebrocortical synaptoneurosomes; format: functional; parameters: unit not given here
Outline: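 Rat cerebrocortical synaptoneurosomes (1 mg protein) preincubated 5 min at 30 °C, then mixed with medium containing 0.2 µCi Na36Cl/mL, 118 mM NaCl, 5 mM KCl, 1.8 mM MgSO4, 20 mM Hepes/Tris pH 7.0, ± drug (methanol ≤0.4%). Uptake stopped after 5 s with ice-cold buffer, rapid filtration, four washes, radioactivity counted.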

SMILES	[35S] TBPS shift [2]	Ki [3] [nM]	ED50 (Rattus norvegicus [1]) [mg/kg]	36Cl- uptake (Rattus norvegicus [4])
CC(C)(C)OC(=O)N1Cc2c(-c3noc(C4CC4)n3)ncn2-c2ccccc21	2.9		0.06	
CC(C)(C)c1nc(-c2ncn3c2CN(C(=O)N2CCCC2)c2ccccc2-3)no1	0.76	14.7	18	1.2
O=C(Sc1ccccc1)N1Cc2c(-c3noc(C4CC4)n3)ncn2-c2ccccc21	1.1	11	> 50	0.5
CC1(C)c2c(-c3noc(C4CC4)n3)ncn2-c2ccccc2N1C(N)=O	0.6	86	> 50	0.22
O=C(Nc1ccccc1)N1Cc2c(-c3noc(C4CC4)n3)ncn2-c2ccccc21	1.3	16	> 50	0.29
CNC(=O)N1c2ccccc2-n2cnc(-c3noc(C4CC4)n3)c2C1(C)C	0.71	21	> 50	0.67
CC(=O)N1c2ccccc2-n2cnc(-c3noc(C4CC4)n3)c2C1(C)C	0.7		30	
O=C(N1Cc2c(-c3noc(C4CC4)n3)ncn2-c2ccccc21)C(F)(F)F	0.73	143	35	
COC(=O)N1c2ccccc2-n2cnc(-c3noc(C4CC4)n3)c2C1(C)C	0.8		> 50	0.4
O=C(N1CCCC1)N1Cc2c(-c3noc(C4CC4)n3)ncn2-c2cccc(Cl)c21	0.6		> 50	0.56

Further lines, with some results ahead:

[35S] TBPS shift [2]	Ki [3] [nM]	SMILES	ED50 (Rattus norvegicus [1]) [mg/kg]	36Cl- uptake (Rattus norvegicus [4])
0.41	0.45	O=C(N1CCCC1)N1Cc2c(-c3noc(C4CC4)n3)ncn2-c2ccccc21	0.24	0.5
0.88	3.7	CN(C)C(=O)N1Cc2c(-c3noc(C4CC4)n3)ncn2-c2ccc(Cl)cc21		
0.61	7.2	NC(=O)N1Cc2c(-c3noc(C4CC4)n3)ncn2-c2ccccc21	13	0.75
1.1	3.4	CC(C)NC(=O)N1Cc2c(-c3noc(C4CC4)n3)ncn2-c2ccccc21	11	
0.84	0.81	O=C(N1CCOCC1)N1Cc2c(-c3noc(C4CC4)n3)ncn2-c2ccccc21	0.84	0.15
1.1	2.1	CCSC(=O)N1Cc2c(-c3noc(C4CC4)n3)ncn2-c2ccccc21	1.3	1.1
0.98	0.43	O=C(c1ccco1)N1Cc2c(-c3noc(C4CC4)n3)ncn2-c2ccccc21	21	0.55
0.27	1.1	O=C(c1ccccn1)N1Cc2c(-c3noc(C4CC4)n3)ncn2-c2ccccc21	> 50	
1.25	0.56	O=C(N1CCCC1)N1Cc2c(-c3noc(C4CC4)n3)ncn2-c2ccc(F)cc21	> 50	0.69
0.39	0.65	CCc1nc(-c2ncn3c2CN(C(=O)N2CCCC2)c2ccccc2-3)no1	> 50	0.25
0.97	3.1	CN(C)C(=O)N1c2ccccc2-n2cnc(-c3noc(C4CC4)n3)c2C1(C)C	> 50	0.34
1.1	1.8	CC(C)OC(=O)N1Cc2c(-c3noc(C4CC4)n3)ncn2-c2ccccc21	1.9	
0.7	1.5	COC(=O)N1Cc2c(-c3noc(C4CC4)n3)ncn2-c2ccccc21	4.4	
0.99	0.61	CN(C)C(=O)N1Cc2c(-c3noc(C4CC4)n3)ncn2-c2ccc(F)cc21		0.95
